Substrate in series [1]: O=C(O)CC(=O)C(=O)O
In words: Binding affinity to Mycobacterium tuberculosis wild type CitA expressed in Escherichia coli cells assessed as Kcat/Km by Michaelis-Menten analysis. The gist of the method: (§1)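 His-tagged CitA (wild type or variant) was expressed in E. coli, purified by cobalt affinity and size exclusion, then dialysed against 20 mM Tris pH 8.0. Activity was measured by DTNB (300 μM) thiol detection of released CoA at 412 nm, with OAA and AcCoA substrates and 10 nM enzyme, in 50 mM Tris pH 8.0 at 25 °C. A no-enzyme control was run. Triplicate runs were fitted to Michaelis–Menten.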

Substrate in series [2]: O=C(O)CC(=O)C(=O)O
In words: Binding affinity to Mycobacterium tuberculosis wild type CitA expressed in Escherichia coli cells assessed as Vmax by Michaelis-Menten analysis. An outline of the steps:
as §1

Substrate in series [3]: O=C(O)CC(=O)C(=O)O
In words: Binding affinity to Mycobacterium tuberculosis wild type CitA expressed in Escherichia coli cells assessed as catalytic constant by Michaelis-Menten analysis. An outline of the steps:
as §1

Substrate in series [4]: O=C(O)CC(=O)C(=O)O
In words: Binding affinity to Mycobacterium tuberculosis wild type CitA expressed in Escherichia coli cells assessed as apparent Km by Michaelis-Menten analysis. An outline of the steps: as §1

The text below walks through data of ChEMBL document CHEMBL5257161, “Mycobacterium tuberculosis CitA activity is modulated by cysteine oxidation and pyruvate binding” (RSC Med Chem, 2023).

B1: Putative citrate synthase 2 (Mycobacterium tuberculosis), P9WPD3 (protein)
chain: MTVVPENFVPGLDGVVAFTTEIAEPDKDGGALRYRGVDIEDLVSQRVTFGDVWALLVDGNFGSGLPPAEPFPLPIHSGDVRVDVQAGLAMLAPIWGYAPLLDIDDATARQQLARASVMALSYVAQSARGIYQPAVPQRIIDECSTVTARFMTRWQGEPDPRHIEAIDAYWVSAAEHGMNASTFTARVIASTGADVAAALSGAIGAMSGPLHGGAPARVLPMLDEVERAGDARSVVKGILDRGEKLMGFGHRVYRAEDPRARVLRAAAERLGAPRYEVAVAVEQAALSELRERRPDRAIETNVEFWAAVVLDFARVPANMMPAMFTCGRTAGWCAHILEQKRLGKLVRPSAIYVGPGPRSPESVDGWERVLTTA
Turning to B1, the kcat/Km in series [1] came to 400000 M⁻¹ s⁻¹. Besides, in series [2], the Vmax came out at 3.4 µM/min. The kcat in series [3] stood at 5.67 s⁻¹. Besides, the Km in series [4] amounted to 14.3 µM.
